Series [1] is described as follows: Therapeutic index, ratio of IC50 for human H9 cells to EC50 for HIV1 3B. Format: cell-based. As to conditions: read-out: TI; call rule not given here. The method, boiled down:
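Mock-infected H9 cells were run in parallel under the same conditions, and toxicity was measured by XTT. IC50 is the concentration toxic to 50% of the cells. TI = IC50/EC50, where EC50 is 50% suppression of HIV-1 IIIB replication measured by day-6 p24 antigen capture.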

Series [2] has as its target Human immunodeficiency virus type 1 reverse transcriptase (Human immunodeficiency virus 1, UniProt Q72547). The experiment in a line: Inhibition of HIV1 DH012 reverse transcriptase by roche colorimetric assay. The method, boiled down: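 HIV-1 DH012 RT activity was measured across a range of test-compound concentrations using a colorimetric RT kit run per the manufacturer's protocol; IC50 taken as the inhibitory concentration.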

Series [3] has as its system Human immunodeficiency virus 1. Kind of series: Antiviral activity against HIV1 IIIB infected in human H9 cells after 6 days by p24 antigen capture assay. As to conditions: Human immunodeficiency virus 1, H9, 144 h.
The subject of series [4] is Human immunodeficiency virus 1. Kind of series: Antiviral activity against HIV1 3B infected in human H9 cells assessed as inhibition of viral replication at up to 100 ug/mL after 6 hrs by p24 antigen based assay. Format: functional, organism-based. As to conditions: in the assay text read “after 6 days” for “after 6 hrs”. The method, boiled down: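 H9 human T cells (3 × 10^5 cells/mL) infected with HIV-1 IIIB at 125 TCID50. Compounds dissolved in DMSO and screened at final 100, 20, 4 and 0.8 μg/mL, with further dilutions for actives. Medium was replaced on days 1 and 4 post-infection. On day 6 the supernatant p24 antigen was measured by capture assay. EC50 is the concentration suppressing replication by 50%.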

Some results are limits rather than exact numbers.

Usually IC50 stands for the point on the concentration scale where inhibition reaches its midpoint. A higher IC50 goes with lower potency. One may read the EC50 as the concentration needed to bring the measured effect to its halfway point. As for `Cc1cc(=O)oc2c3c(ccc12)O[C@@H](C)[C@H](OC(=O)[C@]12CC[C@](C)(C(=O)O1)C2(C)C)[C@@H]3OC(=O)[C@]12CC[C@](C)(C(=O)O1)C2(C)C`, the selectivity ratio in series [1] is above 706. The midpoint of inhibition in series [2], the IC50, lay at 6.7 µM. The molecule further had an EC50 in series [3] below 0.04 µM.

As to `Cc1cc(=O)oc2c3c(ccc12)O[C@H](C)[C@@H](OC(=O)[C@]12CC[C@](C)(C(=O)O1)C2(C)C)[C@H]3OC(=O)[C@]12CC[C@](C)(C(=O)O1)C2(C)C`, the selectivity ratio in series [1] came out at 17.8. In series [3], this molecule gave an EC50 of 2.26 µM.

For the molecule `Cc1cc(=O)oc2c3c(ccc12)O[C@H](C)[C@H](OC(=O)[C@]12CC[C@](C)(C(=O)O1)C2(C)C)[C@@H]3OC(=O)[C@]12CC[C@](C)(C(=O)O1)C2(C)C`, the EC50 entry in series [4] was “Not Active”.

For `Cc1cc(=O)oc2c3c(ccc12)S[C@@H](C)[C@@H](OC(=O)[C@]12CC[C@](C)(C(=O)O1)C2(C)C)[C@H]3OC(=O)[C@]12CC[C@](C)(C(=O)O1)C2(C)C`, the selectivity ratio in series [1] is above 1000. In series [3], the concentration for a half-maximal effect (EC50) is below 0.039 µM.

Consider `Cc1cc(=O)oc2c3c(ccc12)S[C@H](C)[C@@H](OC(=O)[C@]12CC[C@](C)(C(=O)O1)C2(C)C)[C@H]3OC(=O)[C@]12CC[C@](C)(C(=O)O1)C2(C)C`, for which, in series [4], the EC50 result was “Not Active”.

As to `Cc1cc(=O)oc2c3c(ccc12)S[C@H](C)[C@H](OC(=O)[C@]12CC[C@](C)(C(=O)O1)C2(C)C)[C@@H]3OC(=O)[C@]12CC[C@](C)(C(=O)O1)C2(C)C`, in series [1], the selectivity ratio amounted to 31.1. The molecule further returned an EC50 in series [3] of 1.26 µM.

On to `Cc1cc(=O)oc2c3c(ccc12)[S+]([O-])[C@@H](C)C(OC(=O)C12CCC(C)(C(=O)O1)C2(C)C)C3OC(=O)C12CCC(C)(C(=O)O1)C2(C)C` (some centres undefined), for which the EC50 result in series [4] is “Not Active”.

Turning to `Cc1cc(=O)oc2c3c(ccc12)[S+]([O-])[C@H](C)[C@H](OC(=O)[C@]12CC[C@](C)(C(=O)O1)C2(C)C)[C@@H]3OC(=O)[C@]12CC[C@](C)(C(=O)O1)C2(C)C` (some centres undefined), the selectivity ratio in series [1] was found to be 1.57. This molecule returned an EC50 in series [3] of 24.4 µM.

For the molecule `Cc1cc(=O)oc2c3c(ccc12)S(=O)(=O)[C@@H](C)C(OC(=O)C12CCC(C)(C(=O)O1)C2(C)C)C3OC(=O)C12CCC(C)(C(=O)O1)C2(C)C` (some centres undefined), the selectivity ratio in series [1] was determined as 11.1. In series [3], this molecule showed a concentration for a half-maximal effect (EC50) of 3.37 µM.

As for `Cc1cc(=O)oc2c3c(ccc12)OC(C)(C)[C@H](OC(=O)[C@]12CC[C@](C)(C(=O)O1)C2(C)C)[C@@H]3OC(=O)[C@]12CC[C@](C)(C(=O)O1)C2(C)C`, the selectivity ratio in series [1] turned out to be 301. Further, half-maximal inhibition in series [2] (IC50) required 10.4 µM. Further, the 50% effective concentration (EC50) in series [3] stood at 0.126 µM.

For `Cc1cc(=O)oc2c3c(ccc12)OC[C@H](OC(=O)[C@]12CC[C@](C)(C(=O)O1)C2(C)C)[C@@H]3OC(=O)[C@]12CC[C@](C)(C(=O)O1)C2(C)C`, the selectivity ratio in series [1] is 2.54. This molecule gave an EC50 in series [3] of 16.2 µM.

`Cc1cc(=O)oc2c3c(ccc12)SC[C@H](OC(=O)[C@]12CC[C@](C)(C(=O)O1)C2(C)C)[C@@H]3OC(=O)[C@]12CC[C@](C)(C(=O)O1)C2(C)C`: in series [1], the selectivity ratio was found to be 40.6. The same molecule came in with an EC50 in series [3] of 0.99 µM.

With `Cc1cn([C@H]2C[C@H](N=[N+]=[N-])[C@@H](CO)O2)c(=O)[nH]c1=O` [ZIDOVUDINE], it took 0.01 µM to reach a half-maximal effect in series [3] (EC50).

The values are drawn from ChEMBL document CHEMBL1250555, “Anti-AIDS agents 84. Synthesis and anti-human immunodeficiency virus (HIV) activity of 2'-monomethyl-4-methyl- and 1'-thia-4-methyl-(3'R,4'R)-3',4'-di-O-(S)-camphanoyl-(+)-cis-khellactone (DCK) analogs” (Bioorg Med Chem, 2010).
